ChEMBL document CHEMBL4229356, “Synthesis and antikinetoplastid evaluation of bis(benzyl)spermidine derivatives” (Eur J Med Chem, 2018)
Active and inactive are the calls of the source. The calls are words filed in the database; no cut-off is given here.

Columns and labels:
[1] = test system: Trypanosoma brucei gambiense; test: Trypanocidal activity against Trypanosoma brucei gambiense FeoITMAP/1893 after 72 hrs by resazurin dye based assay; format: functional, organism-based; settings: FeoITMAP/1893, 72 h
Procedure, shortened: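 T. b. gambiense Feo was grown in supplemented IMDM with 10% FBS. Cells at 4.10⁴/mL were exposed 72 h at 37 °C, 5% CO2 in the dark to two-fold dilutions. Resazurin (450 µM solution) was added for 6 h and read at OD570/OD600. Result given as IC50; pentamidine was the reference.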

[2] = Selectivity index, ratio of CC50 for mouse RAW264.7 cells to IC50 for Trypanosoma brucei gambiense FeoITMAP/1893; format: toxicity; settings: read-out: Ratio CC50/IC50
Leishmania donovani [3] = test: Antiparasitic activity against Leishmania donovani LV9 axenic amastigotes incubated for 72 hrs by resazurin dye based assay; format: functional, organism-based; settings: LV9, 72 h
Procedure, shortened: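 LV9 axenic amastigotes were derived from promastigotes in M-199 at pH 5.5, 37 °C, 5% CO2, and used in log phase. Cells at 10⁶/mL were exposed 72 h to two-fold dilutions from 100 to 0.02 μM. Resazurin was then added for 24 h in the dark and read at OD570/OD600. IC50 is relative to excipient-only controls; miltefosine was the reference.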

Leishmania donovani [4] = test: Antiparasitic activity against Leishmania donovani LV9 axenic intramacrophage amastigotes infected in mouse RAW264.7 cells incubated for 48 hrs by Sybr Green 1 dye based fluorescence assay; format: functional, organism-based; settings: LV9, RAW264.7, 48 h
Procedure, shortened: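 RAW 264.7 cells at 2.10⁴/well were infected 24 h with axenic amastigotes at a 16:1 parasite to macrophage ratio, then extracellular parasites were removed. Cells were treated 48 h with two-fold dilutions from 100 µM. They were then lysed (freeze-thaw, proteinase K, 55 °C overnight) and total DNA read by SYBR Green I fluorescence against untreated infected cells. Result given as IC50.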

[5] = Cytotoxicity against mouse RAW264.7 cells assessed as reduction in cell viability after 48 hrs by resazurin assay; format: cell-based
Procedure, shortened: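 RAW 264.7 macrophages at 2.10⁴/well were preincubated 24 h, then exposed 48 h at 37 °C, 5% CO2 to two-fold dilutions in DMEM. Resazurin was added for 4 h in the dark and read at OD570/OD600. Result given as CC50.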

[6] = molecular target: Trypanothione reductase (Trypanosoma brucei brucei) (UniProt P39051); test: Inhibition of Trypanosoma brucei trypanothione reductase at 40 uM using 40 uM TS2 as substrate in presence of NADPH by spectrophotometric method relative to control
Procedure, shortened: (§1)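 Recombinant T. brucei TryR (5-10 mU) in 40 mM Hepes, 1 mM EDTA, pH 7.5, with 100 μM NADPH, 5% DMSO, at 25 °C. Inhibitor was fixed at 40 μM; TS2 at 100 or 40 μM started the reaction. NADPH consumption was followed at 340 nm and % inhibition taken against DMSO-matched controls. Run in triplicate, mean ± SD.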

Trypanothione reductase [7] = molecular target: T1, Trypanothione reductase (Trypanosoma brucei brucei, UniProt P39051); test: Mixed-type inhibition of Trypanosoma brucei trypanothione reductase assessed as enzyme-inhibitor complex using varying levels of TS2 as substrate in presence of NADPH by Lineweaver-Burk plot analysis
Procedure, shortened: (§2)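 TryR assay in Hepes/EDTA buffer pH 7.5 with 100 μM NADPH at 25 °C, started with TS2 and read at 340 nm. Inhibition type was assigned from a Lineweaver-Burk plot.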

Trypanothione reductase [8] = molecular target: T1, Trypanothione reductase; test: Inhibition of Trypanosoma brucei trypanothione reductase using TS2 as substrate in presence of NADPH by spectrophotometric method
Trypanothione reductase [9] = molecular target: T1, Trypanothione reductase; test: Mixed-type inhibition of Trypanosoma brucei trypanothione reductase assessed as enzyme-inhibitor-substrate complex using varying levels of TS2 as substrate in presence of NADPH by Lineweaver-Burk plot analysis; procedure, shortened: as §2
[10] = Stability in human plasma by HPLC analysis; format: ADME, cell-free; settings: read-out: Stability
Procedure, shortened: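 Human plasma was diluted 10-fold in PBS and incubated with 1 mM compound solutions for 0, 2 and 12 h at 37 °C. Samples were quenched with ice-cold acetonitrile, centrifuged, filtered and analysed by C18 reversed-phase HPLC at 25 °C.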

Leishmania donovani [11] = test: Antiparasitic activity against Leishmania donovani amastigotes
[12] = test system: Trypanosoma brucei brucei; test: Antitrypanosomal activity against Trypanosoma brucei brucei CMP infected in Swiss mouse assessed as change in mean survival time at 100 mg/kg, ip administered as single dose measured up to 30 days; format: functional
Procedure, shortened: (§3)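 Swiss mice infected ip with 10,000 T. b. brucei CMP trypanosomes, randomly grouped (six per batch), then given one ip dose of 100 or 10 mg/kg; controls received pentamidine, melarsamine or excipient. Parasitemia followed at days 2, 3, 4 and 30; deaths recorded by day post-treatment; efficacy as mean survival time minus that of excipient-treated controls (days ± SD).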

Mus musculus [13] = test: Toxicity in Swiss mouse assessed as death at 100 mg/kg, ip administered as single dose measured up to 30 days; format: organism-based; settings: in vivo, 720 h; procedure, shortened: as §3
[14] = Selectivity index, ratio of CC50 for mouse RAW264.7 cells to IC50 for Leishmania donovani LV9 axenic amastigotes incubated for 72 hrs by resazurin dye based assay; format: toxicity; settings: read-out: Ratio CC50/IC50
[15] = molecular target: Trypanothione reductase (Trypanosoma brucei brucei) (UniProt P39051); test: Inhibition of Trypanosoma brucei trypanothione reductase at 40 uM using 100 uM TS2 as substrate in presence of NADPH by spectrophotometric method relative to control; procedure, shortened: as §1
[16] = Stability in human liver S9 fraction at 0.1 to 1 mM up to 12 hrs in presence of NADPH; format: ADME, subcellular; settings: s9, 12 h, 1000 µM
Procedure, shortened: (§4)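 Pooled human liver S9 was diluted 20-fold in PBS (1 mg/ml protein). Compound solutions of 100 μM and 1 mM were incubated 0 and 12 h at 37 °C, with or without 1 mM NADPH.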

[17] = Stability in human liver S9 fraction at 0.1 to 1 mM up to 12 hrs in absence of NADPH; format: ADME, subcellular; settings: s9, 12 h, 1000 µM; procedure, shortened: as §4
[18] = test system: Trypanosoma brucei brucei; test: Antitrypanosomal activity against Trypanosoma brucei brucei CMP infected in Swiss mouse assessed as change in mean survival time at 10 mg/kg, ip administered as single dose measured up to 30 days; format: functional; procedure, shortened: as §3
Mus musculus [19] = test: Toxicity in Swiss mouse assessed as death at 10 mg/kg, ip administered as single dose measured up to 30 days; format: organism-based; settings: in vivo, 720 h; procedure, shortened: as §3
Leishmania donovani [20] = test: Antileishmanial activity against Leishmania donovani infected in Balb/c mouse at 2 mg/kg/day, ip for 5 consecutive days; format: functional, organism-based
Procedure, shortened: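 Balb/c mice infected with L. donovani; 2 mg/kg/day given intraperitoneally on five consecutive days, total 10 mg/kg.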

T1 sequence (P39051 whole entry): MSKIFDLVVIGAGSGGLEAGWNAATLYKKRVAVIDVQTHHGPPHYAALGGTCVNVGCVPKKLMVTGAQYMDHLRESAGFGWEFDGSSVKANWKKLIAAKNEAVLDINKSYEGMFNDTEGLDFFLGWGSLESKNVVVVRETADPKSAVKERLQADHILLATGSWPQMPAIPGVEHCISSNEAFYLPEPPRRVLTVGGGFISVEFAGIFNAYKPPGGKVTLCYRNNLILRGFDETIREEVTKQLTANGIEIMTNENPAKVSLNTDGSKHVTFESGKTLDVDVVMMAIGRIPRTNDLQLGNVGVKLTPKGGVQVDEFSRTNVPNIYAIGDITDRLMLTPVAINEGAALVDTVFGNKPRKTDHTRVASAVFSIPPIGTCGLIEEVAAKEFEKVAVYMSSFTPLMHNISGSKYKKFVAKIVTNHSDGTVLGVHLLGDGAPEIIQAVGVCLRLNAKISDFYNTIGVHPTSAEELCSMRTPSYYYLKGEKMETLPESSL
Chain of Trypanothione reductase (Trypanosoma brucei brucei) (P39051 whole entry, looked up): as the sequence (P39051 whole entry) above

| IC50 (Leishmania donovani [4]) | inhibition [6] | Ki (Trypanothione reductase [7]) | IC50 (Trypanothione reductase [8]) | Ki (Trypanothione reductase [9]) | half-life [10] | IC50 (Leishmania donovani [11]) | inhibition [15] | SMILES | IC50 [1] | selectivity ratio [2] | IC50 (Leishmania donovani [3]) | CC50 at 48 h [5] | Survival [12] | Activity (Mus musculus [13]) | selectivity ratio at 72 h [14] | Stability [16] | Stability [17] | Survival [18] | Activity (Mus musculus [19]) | Activity (Leishmania donovani [20]) |
| --- | --- | --- | --- | --- | --- | --- | --- | --- | --- | --- | --- | --- | --- | --- | --- | --- | --- | --- | --- | --- |
| 27.4 µM | > 50% | 7.5 µM | 8.8 µM | 20 µM | > 720 min | 25 µM |  | NCCCCNCCCN(Cc1ccccc1)Cc1ccccc1 | 8800 nM | 2 | > 100 µM | 17.7 µM |  |  |  |  |  |  |  |  |
|  |  |  |  |  |  |  |  | Cl.Cl.NCCS[As](SCCN)c1ccc(Nc2nc(N)nc(N)n2)cc1 |  |  |  |  | >30 days | Non-Toxic |  |  |  |  |  |  |
| 7.1 µM |  |  |  |  | > 720 min |  |  | NCCCCNCCCN(Cc1ccc(-c2ccccc2)cc1)Cc1ccc(-c2ccccc2)cc1 | 200 nM | 21 | 3.9 µM | 4.2 µM |  |  | 1.1 |  |  |  |  |  |
| 6.5 µM | > 60% |  |  |  |  |  | 30% | NCCCCN(CCCN(Cc1ccc(F)cc1)Cc1ccc(F)cc1)CCCN(Cc1ccc(F)cc1)Cc1ccc(F)cc1 | 100 nM | 15 | 2 µM | 1.5 µM |  |  |  |  |  |  |  |  |
|  |  |  |  |  |  |  |  | N=C(N)c1ccc(OCCCCCOc2ccc(C(=N)N)cc2)cc1.O=S(=O)(O)CCO.O=S(=O)(O)CCO [PENTAMIDINE ISETHIONATE] |  |  |  |  | >30 days | Non-Toxic |  |  |  |  |  |  |
| > 100 µM |  |  |  |  |  | > 3.9 µM |  | NCCCCNCCCN(Cc1ccc(OCc2ccccc2)cc1)Cc1ccc(OCc2ccccc2)cc1 | 35500 nM | > 2.8 | 72.2 µM | > 100 µM |  |  | > 1.4 |  |  |  |  |  |
| 6.1 µM | 60% |  |  |  |  |  | 45% | CC(C)(C)OC(=O)NCCCCNCCCN(Cc1ccc2ccccc2c1)Cc1ccc2ccccc2c1 | 800 nM | 5.4 | 3.8 µM | 4.3 µM |  |  | 1.1 |  |  |  |  |  |
| 8.7 µM | 47% |  |  |  |  |  |  | NCCCCNCCCN(Cc1ccc2ccccc2c1)Cc1ccc2ccccc2c1 | 400 nM | 12.2 | 5 µM | 4.9 µM |  |  |  |  |  |  |  |  |

| SMILES | IC50 (Leishmania donovani [4]) | inhibition [6] | Ki (Trypanothione reductase [7]) | IC50 (Trypanothione reductase [8]) | Ki (Trypanothione reductase [9]) | half-life [10] | IC50 (Leishmania donovani [11]) | inhibition [15] | IC50 [1] | selectivity ratio [2] | IC50 (Leishmania donovani [3]) | CC50 at 48 h [5] | Survival [12] | Activity (Mus musculus [13]) | selectivity ratio at 72 h [14] | Stability [16] | Stability [17] | Survival [18] | Activity (Mus musculus [19]) | Activity (Leishmania donovani [20]) |
| --- | --- | --- | --- | --- | --- | --- | --- | --- | --- | --- | --- | --- | --- | --- | --- | --- | --- | --- | --- | --- |
| NC1CCC(NCCCN(Cc2ccc(F)cc2)Cc2ccc(F)cc2)CC1 (stereo not drawn) | 12.4 µM |  |  |  |  | > 720 min |  |  | 400 nM | 11 | 44.4 µM | 4.4 µM | -2.3 days | Toxic |  | Stable | Stable | 0 days | Non-Toxic | inactive |
